Assay results collected from several papers.
Target: Serine/threonine-protein kinase PAK 4 (PAK4, Homo sapiens, UniProt O96013)

O=C(NCCCN1CCOCC1)c1ccc(Nc2nccc(-c3cc4ccccc4s3)n2)cc1 — remaining binding (binding, competition with immobilised ligand; 1 µM): 91%
C[C@@H](c1ccc(-n2cnc3c(N)ncnc32)cc1)N1CCc2nn(C)c(Cc3ccccc3)c2C1=O — remaining binding (binding, competition with immobilised ligand; 0.1 µM): 100%
Cc1cnn2ncc(-c3ccnc(N(C)C)n3)c2c1 — remaining binding (binding; 1 µM): 100%
O=C(N1CCS(=O)(=O)CC1)N1C[C@H](c2ccc(OC(F)(F)F)cc2)C[C@H](c2nc(C3CC3)no2)C1 — remaining binding (cell-free assay, competition with immobilised ligand; 1 µM): 100%
O=C(c1ccc(Nc2nccc(-c3cc4ccccc4s3)n2)cc1)N1CCC(N2CCCC2)CC1 — remaining binding (binding, competition with immobilised ligand; 1 µM): 81%
C[C@@H](c1cccc(C#N)c1)n1cc(Cl)cc(C(N)=O)c1=N — remaining binding (cell-free assay, competition with immobilised ligand; 1 µM): 100%
COc1ccnn2ncc(-c3ccnc(N(C)C)n3)c12 — remaining binding (binding; 1 µM): 85%
c1cncc(-c2cccc(Nc3nccc(NC4CCCCC4)n3)c2)c1 — remaining binding (binding, competition with immobilised ligand; 10 µM): 83%
CC(C)(C)c1ccc(-c2nc(CBr)nn2-c2cccc(O)c2)cc1 — remaining binding (cell-free assay, competition with immobilised ligand; 10 µM): 87%
CNC(=O)Nc1ccc2c(c1)[C@@]1(CC2)OC(=O)N(CC(=O)N(Cc2ccc(F)cc2)[C@@H](C)C(F)(F)F)C1=O — remaining binding (cell-free assay, competition with immobilised ligand; 1 µM): 95%
O=C(NCC1CCOCC1)c1n[nH]cc1NC(=O)c1c(F)cccc1F — remaining binding (binding, competition with immobilised ligand; 1 µM): 99%
CCN1CCN(Cc2ccc(C(=O)Nc3ccc(C)c(Oc4ccc5c(c4)CC(=O)N5)c3)cc2C(F)(F)F)CC1 — remaining binding (binding, competition with immobilised ligand; 1 µM): 100%
Cc1nc(C2CCN(C(=O)c3ccc(OC(F)(F)F)cc3N)CC2)c2ncc(N3CCN(C)CC3)cc2n1 — remaining binding (cell-free assay, competition with immobilised ligand; 1 µM): 100%
CC1CCCN1c1nccc(-c2cnn3ncccc23)n1 (stereo not shown) — remaining binding (binding; 1 µM): 100%
C[C@@H]1CN(c2ccc3ncc(-c4ccc5[nH]nc(C6CC6)c5c4)n3n2)C[C@H](C)O1 — remaining binding (binding, competition with immobilised ligand; 50 nM): 90%
Cc1nc(N2CC[C@@H](O)C2)ncc1-c1cc(C(F)(F)F)cc2[nH]ncc12 — remaining binding (cell-free assay, competition with immobilised ligand; 1 µM): 100%
F[C@@H]1CCN(c2nccc(-c3cnn4ncccc34)n2)C1 — remaining binding (binding; 1 µM): 100%
O=C(c1ccc(Nc2ncc(Cl)c(-c3cc4ccccc4s3)n2)cc1)N1CCC(N2CCCC2)CC1 — remaining binding (binding, competition with immobilised ligand; 1 µM): 77%
CCC(=N\O)/C(C)=C/c1ccc(F)cc1 — remaining binding (cell-free assay, competition with immobilised ligand; 1 µM): 100%
C[C@@H]1CCN(c2nccc(-c3cnn4ncccc34)n2)C1 — remaining binding (binding; 1 µM): 100%
CS(=O)(=O)c1cc(C2(NC(=O)c3cncc4c3cnn4-c3ccc(F)cc3)CC2)ccn1 — remaining binding (cell-free assay, competition with immobilised ligand; 1 µM): 100%
N[C@@H]1CCN(c2nccc(-c3cnn4ncccc34)n2)C1 — remaining binding (binding; 1 µM): 100%
COc1cnc(Nc2cccc(S(N)(=O)=O)c2)nc1N1CCN(c2ccccc2)C(=O)C1 — remaining binding (binding, competition with immobilised ligand; 1 µM): 100%
O=C(O)c1cc(-c2ccc(C3CCNCC3)cc2)c2ccc(-c3ccc(C(F)(F)F)cc3)cc2c1 — remaining binding (cell-free assay, competition with immobilised ligand; 1 µM): 100%
CN(CCCC(F)(F)F)c1nccc(-c2cnn3ncccc23)n1 — remaining binding (binding; 1 µM): 100%
